Screens as filed in PubChem.
NPY-Y1 PAM-ag – potentiates or activates human NPY-Y1 receptor | P25929 | NPY-Y1 expressing cells, potentiator/agonist activation | activation, % at 3.6 µM | 220,000 compounds, 0.37% hits | AID 1304; in the data active = activation above about 33%, passing the limit was not always enough;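 note: cells stimulated with NPY at EC10 then isoproterenol at EC100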
NPY Y1 blocker – blocks the human neuropeptide Y Y1 receptor. P25929. HEK293-CNG Y1 cells, membrane potential fluorescence; NPY at EC95, then isoproterenol. inhibition, % at 3.6 µM. 200,000 compounds, 1% hits. AID 1040;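 active = inhibition above the campaign mean inhibition of all tested compounds plus 3 SD, cut at about 20% in these data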
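Material: HEK293 Y1/CNG channel cell line; also added: NPY (25 nM), isoproterenol (1 µM), Ro 20-1724 (25 µM); doses: one concentration, 3.6 µM, in 0.4% DMSO; schedule: compound incubation 1 h at room temperature, readout 45 min post-stimulation; technique: membrane potential fluorescence; measure: fluorescence ratio normalized to % inhibition between controls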
RAM network inh – yeast RAM network inhibition; inhibition, % at 50 µM; 190,000 compounds, 1.8% hits; S. cerevisiae dse1pr::URA3 reporter, 5-FOA growth OD615, 2 d; analog-sensitive cbk1-as2 kinase mutant strain;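 active = inhibition above a set limit, 3 SD over mean compound inhibition, cut at about 8.4% in these data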;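 note: inhibition rescues growth on 5-FOA so higher OD means more RAM inhibition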
WT yeast gro inh – growth inhibition of WT yeast, mitochondrial fusion screen; mitochondrial fusion phenotypic screen, WT strain; inhibition, % at 10 µM; 190,000 compounds, 2.1% hits; in the data active = inhibition above about 58%; tested in S. cerevisiae
NPY2 pot ag – potentiates or activates human NPY-Y2 receptor. activation, % at 3.6 µM. 220,000 compounds, 0.45% hits. cells expressing NPY-Y2, potentiator/agonist read-out; in the data active = activation above about 27%;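 note: cells stimulated with NPY near EC25 plus isoproterenol at EC100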
Target sequence (P49146 whole entry, looked up): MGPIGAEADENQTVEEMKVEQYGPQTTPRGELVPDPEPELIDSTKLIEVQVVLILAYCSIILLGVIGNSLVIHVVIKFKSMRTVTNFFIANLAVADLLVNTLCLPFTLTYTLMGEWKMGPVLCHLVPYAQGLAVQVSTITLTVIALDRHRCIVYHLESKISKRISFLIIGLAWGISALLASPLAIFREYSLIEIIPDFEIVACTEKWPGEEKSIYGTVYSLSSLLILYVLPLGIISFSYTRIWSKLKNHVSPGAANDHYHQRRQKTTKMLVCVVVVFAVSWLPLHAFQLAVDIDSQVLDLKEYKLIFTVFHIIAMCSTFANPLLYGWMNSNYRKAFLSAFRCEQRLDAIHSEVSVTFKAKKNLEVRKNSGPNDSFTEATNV
NPY Y2 blocker – antagonists of human neuropeptide Y receptor Y2; P49146; NPY-Y2 expressing cells, antagonist mode; inhibition, % at 2.7 µM; 140,000 compounds, 0.99% hits; AID 793; in the data active = inhibition above about 17%
A number is an active result; - = inactive; . = no result given. The list is not random: actives were taken first. Their share in the collection is about 4.9%.

SMILES	NPY-Y1 PAM-ag	NPY Y1 blocker	RAM network inh	WT yeast gro inh	NPY2 pot ag	NPY Y2 blocker
CN1CCCC(OC(=O)/C(C#N)=C/c2ccccc2)C1 (configuration not stated)	-	-	-	-	-	.
Cc1[nH]c2ccc(-c3nnc(SCC(=O)NCc4ccco4)n3Cc3ccccc3)cc2c1C	112	-	-	-	104	-
Cc1csc(=S)n1-c1ccccc1	-	-	-	-	-	-
COC(=O)c1ccc(NC(=O)C(=O)c2cccn2C)cc1	-	-	-	-	-	.
Cc1ccc(NC(=O)C2C(c3ccccc3)C2(Cl)Cl)c(C)c1 (configuration not stated)	-	-	-	86	-	-
COc1ccc(CC(=O)Nc2cccc(C(=O)Nc3cccc(C)c3)c2)cc1	-	-	-	-	-	.
NC(=O)c1nn(-c2ccccc2)nc1NC(=O)CN1CCOCC1	-	.	.	.	-	.
COc1ccc(-c2nc(C#N)c(NCCCN(C)C)o2)cc1OC	-	-	-	-	-	-
Cc1nc2c(-c3ccccc3)c(C)nn2c(N)c1-c1ccccc1	-	-	-	74	-	-
Cc1cccc(-c2nc(=S)c3c(n2Cc2ccco2)CCCC3)c1	-	25	-	-	-	22
COc1ccc(CN(Cc2cc3cc(C)ccc3[nH]c2=O)C(=O)N(C)C)cc1	-	-	-	-	-	-
OCCCNC(=S)Nc1ccc2nc(-c3ccccn3)c(-c3ccccn3)nc2c1	-	-	-	-	-	-
C=C(C)C1Cc2c(C)nn(-c3ccccn3)c2C1 (configuration not stated)	-	-	-	66	-	-
O=C(c1cccc(F)c1)N1CCN(c2cc(N3CCCCC3)c(F)cc2[N+](=O)[O-])CC1	-	-	-	60.7	-	-
Cc1ccc(S(=O)(=O)n2c3ccc(F)cc3c3nc(C)sc32)cc1	-	-	-	78.2	-	-
C/C(=N\OC(=O)NC1CCCCC1)c1sc(-c2ccccc2)nc1C	-	-	10	-	-	-
Cc1ccsc1C(=O)OCC(=O)NCCC1=CCCCC1	-	-	-	-	-	-
CCCCN(CCCC)C(=S)NC(=O)c1ccccc1Cl	-	-	-	64	-	-
COc1cc(/C=C(/C#N)c2nc3ccccc3c(=O)[nH]2)ccc1O	-	-	-	-	-	-
CCOC(=O)c1c(-c2ccccc2)csc1NC(=O)CSc1nc(N)cc(N)n1	-	-	-	-	-	-
Cc1ccc(-c2nc(SCC(=O)Nc3cc(S(=O)(=O)N4CCCCC4)ccc3Cl)n[nH]2)cc1	-	-	9.5	-	-	-
Cc1ccc2cc(/C=N/Nc3nc4ccccc4[nH]3)c(Cl)nc2c1	-	-	-	59	-	-
COC(=O)c1ccc(C(C(=O)NCc2ccccc2)N(Cc2cccs2)C(=O)c2cnccn2)cc1 (configuration not stated)	-	-	-	-	-	-
S=c1[nH]nc(CSCc2ccccc2Cl)n1C1CCCCC1	-	-	-	74	-	.
Cc1nn(-c2nc3ccccc3[nH]2)c(N)c1-c1ccccc1	-	-	-	72	-	-
SMILES	NPY-Y1 PAM-ag	NPY Y1 blocker	RAM network inh	WT yeast gro inh	NPY2 pot ag	NPY Y2 blocker
CCOC(=O)C1CCCN(c2oc(-c3ccc(OC)cc3)nc2C#N)C1 (configuration not stated)	-	-	8.8	-	-	.
COc1ccc(-n2c(Cc3cccn3C)nnc2SCC(=O)Nc2ccccc2)cc1	-	-	9.8	-	-	-
Cc1ccc(-c2nc(=S)c3c(n2Cc2ccco2)CCCC3)cc1	-	21	-	-	-	-
CC(=Nc1ccc(C)cc1C)c1sc2ccccc2c1O	-	-	-	79.4	-	.
CC(CCc1ccccc1)NCC(O)c1ccc(O)c(C(N)=O)c1 (configuration not stated)	116	-	-	-	103	-
COc1ccc(NC(=O)c2cc(-c3ccccc3)nc3c2c(C)nn3-c2ccccc2)c(OC)c1	-	-	-	-	-	-
O=[N+]([O-])c1ccccc1N/N=C\c1ccccc1Cl	-	-	-	-	-	-
CN(CC1COc2ccccc2O1)C(=S)Nc1ccccc1 (configuration not stated)	-	-	.	.	-	-
COC(=O)C1=C(C)NC2=C(C(=O)CCC2)C1c1cn(Cc2ccc(Cl)cc2Cl)nc1-c1ccccc1 (configuration not stated)	-	65	-	-	-	19
COc1ccc(CNCCC(c2ccc(F)cc2)c2ccc(OC)cc2)cc1 (configuration not stated)	-	-	-	-	-	-
Cc1cccc(NNC(=O)C(=O)NNc2cccc(C)c2)c1	-	.	.	.	-	.
C=CCn1c(C)cc(C(=O)COC(=O)/C=C/c2ccc(OC)cc2)c1C	-	-	-	-	-	.
O=S(=O)(Nc1cccnc1)c1cccc(Cl)c1	-	-	-	-	-	-
CC(=O)Nc1ccc(-c2nn[nH]n2)cc1	-	.	.	.	-	.
Cc1ccc(C)c(NC(=O)C(Sc2nc3ccccc3c(=O)n2CC(C)C)c2ccccc2)c1 (configuration not stated)	-	-	-	-	-	-
O=C(O)c1cc([N+](=O)[O-])ccc1NCCO	-	-	-	-	-	-
Cc1onc(-c2ccccc2Cl)c1C(=O)Nc1nnc(-c2cccc([N+](=O)[O-])c2)s1	-	-	-	64	-	-
CN(C)S(=O)(=O)c1cc(NC(=O)COC(=O)Cc2ccc(Cl)cc2Cl)ccc1Cl	-	-	-	-	-	-
COc1ccc(COC(=O)N/N=C(\C)CC(=O)Nc2c(C)cc(C)cc2C)cc1	-	-	-	-	-	-
CC1(C)C(=O)OC(c2c3ccccc3cc3ccccc23)C(C)(C)C1=O (configuration not stated)	-	.	.	.	-	.
CCOC(=O)CSc1nnc(-c2ccc(S(=O)(=O)NCc3cccs3)cc2)o1	91	-	.	.	88	-
CC(Sc1nnc(-c2ccco2)o1)C(=O)NCCC1=CCCCC1 (configuration not stated)	-	-	-	-	-	.
COCCn1c(SCC(=O)N(C)C2CCS(=O)(=O)C2)nc2ccccc2c1=O (configuration not stated)	-	-	-	-	-	.
CCN(C(=O)CSc1ncccc1C(=O)OC(C)C)c1cccc(C)c1	-	-	-	-	-	-
O=C(NC(NC(=S)Nc1ccccc1Cl)C(Cl)(Cl)Cl)c1cccc(Cl)c1 (configuration not stated)	-	-	9.4	-	-	-
SMILES	NPY-Y1 PAM-ag	NPY Y1 blocker	RAM network inh	WT yeast gro inh	NPY2 pot ag	NPY Y2 blocker
COc1ccc([N+](=O)[O-])cc1NC(=O)CSCc1ccccc1C	-	-	8.6	-	-	-
O=C(O)CCC(=O)Nc1ccc(C(=O)OCC(=O)c2ccc(Cl)cc2Cl)cc1	-	-	8.7	-	-	.
Cc1c(C(=O)N2CCC(C)CC2)sc2ncnc(N(C)c3ccccc3)c12	-	-	-	88	-	-
COc1cc(/C=C2/SC(=S)N(C)C2=O)ccc1OC(=O)c1ccco1	-	-	-	-	-	-
CC(=O)c1cnn(-c2ccccc2)c1C	-	-	-	-	-	.
COc1ccc(-c2nnc(SC(C)C(=O)NCc3ccc4c(c3)OCO4)n2Cc2ccco2)cc1 (configuration not stated)	-	37	-	-	-	51
